# Arr AP2 block: human beta-arrestin and AP2 interaction inhibition. FITC-arrestin peptide / GST-AP2 beads, flow cytometry; AP2 beta2 appendage carries R879A mutation. inhibition, % at 10 µM. actives 0.31% (n = 340,000). AID 504490;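 active = inhibition above a set limit, near 3 SD of compounds lacking own fluorescence, cut at about 54% in these data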;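 also: plate controls were DMSO wells for no effect and 5 µM unlabelled arrestin peptide for full effect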
#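 Assay system: GST-AP2 R879A bound to glutathione beads, E. coli-expressed; Medium: PBS with 0.05% Tween 20 and 0.1% BSA; Also added: fluorescein-tagged arrestin peptide at 50 nM final; Timing: 12 min plus 1 h, RT; Measured by: flow cytometry, FL1 (488/535 nm); Evaluation: percent drop in bead-associated FITC signal.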
# MEKK3 PB1 HTS: raises or lowers MEK5 binding to the human MEKK3 PB1 domain | bead-based flow cytometry, Alexa488-MEK5 binding to MEKK3; actives lie on both sides; 0 = blocked by unlabeled MEK5, 100 = vehicle | actives 1.4% (n = 290,000) | AID 1529 | Q99759 | binding response (% of control), % at 10 µM;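 active = binding response more than 3 SD above or below the average of its plate-row segment, actives on both sides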;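 also: Alexa488 bead fluorescence after subtracting the streptavidin-only scavenger bead signal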
# Target sequence (Q99759 whole entry, looked up, the tested form may be a part): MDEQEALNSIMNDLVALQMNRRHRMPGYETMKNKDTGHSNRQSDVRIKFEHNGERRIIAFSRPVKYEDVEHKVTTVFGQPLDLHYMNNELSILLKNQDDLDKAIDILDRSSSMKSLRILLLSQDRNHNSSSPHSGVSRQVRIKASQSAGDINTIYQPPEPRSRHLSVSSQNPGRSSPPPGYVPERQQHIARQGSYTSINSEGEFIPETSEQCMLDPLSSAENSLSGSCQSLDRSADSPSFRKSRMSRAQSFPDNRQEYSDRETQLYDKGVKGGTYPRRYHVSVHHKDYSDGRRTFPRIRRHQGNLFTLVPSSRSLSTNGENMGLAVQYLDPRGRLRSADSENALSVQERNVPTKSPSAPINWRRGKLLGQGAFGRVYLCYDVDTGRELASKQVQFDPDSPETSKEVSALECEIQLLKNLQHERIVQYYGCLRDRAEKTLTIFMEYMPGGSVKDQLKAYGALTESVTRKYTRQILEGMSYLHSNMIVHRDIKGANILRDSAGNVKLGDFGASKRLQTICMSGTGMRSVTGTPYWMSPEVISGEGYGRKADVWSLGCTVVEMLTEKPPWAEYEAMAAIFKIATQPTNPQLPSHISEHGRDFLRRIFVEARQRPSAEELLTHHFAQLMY
# MEKK2 WT-MEK5: raises or lowers MEK5 binding to wildtype human MEKK2 PB1 domain | actives 1.1% (n = 290,000) | bead flow cytometry, Alexa488-MEK5 binding to MEKK2 WT; actives lie on both sides | binding response (% of control), % at 10 µM; in the data active = binding response below about 67% or above about 130%
# MEKK2mut PB1 HTS: signal of MEK5 binding to mutant human MEKK2 PB1 domain. percent response, % at 10 µM. actives 0.35% (n = 290,000). bead flow cytometry, Alexa488-MEK5 binding to MEKK2 mutant; in the data active = percent response above about 24%, passing the limit was not always enough
# MEKK2wt confirm: raises or lowers MEK5 binding to wildtype human MEKK2, retest. bead flow cytometry, Alexa488-MEK5 binding to MEKK2 WT; actives lie on both sides. AID 1892. binding response (% of control), % at 10 µM. actives 2.4% (n = 5,900). shares compounds with MEKK3 PB1 HTS; in the data active = binding response below about 16% or above about 210%; inactive = in between
# MEKK2mut confirm: signal of MEK5 binding to mutant human MEKK2, retest; shares compounds with MEKK3 PB1 HTS; bead flow cytometry, Alexa488-MEK5 binding to MEKK2 mutant; percent response, % at 10 µM; actives 2% (n = 5,900); in the data active = percent response mostly above about 71%, no sharp cut-off; inactive = mostly below about 38%;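 also: higher means compound restores mutant binding toward wildtype level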
# MEKK3-MEK5 inh: confirmation of inhibitors of MEK5 binding to human MEKK3; shares compounds with MEKK3 PB1 HTS; bead flow cytometry, Alexa488-MEK5 binding to MEKK3; hits give low values; binding response (% of control), % at 10 µM; actives 1.8% (n = 5,900);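 active = binding response below 72% of control, or above a set upper limit, though filed actives all read lower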;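 also: 100% = DMSO only wells and 0% = binding blocked by excess unlabeled MEK5; lower values mean stronger disruption of MEK5 binding to MEKK3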
# Active calls of the source: *; / = not tested or not shown; [ ] = remark or other dose. This is a sample that favours compounds with a hit; in the whole collection about 2.3% have one here.
SMILES,Arr AP2 block,MEKK3 PB1 HTS,MEKK2 WT-MEK5,MEKK2mut PB1 HTS,MEKK2wt confirm,MEKK2mut confirm,MEKK3-MEK5 inh
COC(=O)c1ccc2c(=O)n(CCCCCC(=O)NCc3ccc4c(c3)OCO4)c(=O)[nH]c2c1,8,65*[inhibitor],66,-12,103,7,101
CC(C)(C)OC(=O)N1CCC(NC(=O)c2[nH]cnc2C(=O)Nc2cccc(Cl)c2)CC1,2,/,/,/,/,/,/
C/C(=N\OCC(=O)OC(C)C(=O)Nc1ccc(C)c(S(=O)(=O)N2CCOCC2)c1)c1ccc2c(c1)OCO2 (stereo not given),-6,/,/,/,/,/,/
Cn1cnnc1Sc1ccc(C(=O)OCC(=O)Nc2cc(Cl)cc(Cl)c2)cc1[N+](=O)[O-],2,137*,119,3,124,15,99
COc1ccccc1NC(=O)c1ccc(NC(=O)COC(=O)C(C)C)cc1,3,94,96,-2,/,/,/
Cc1ccc(NC(=O)CN2C(=O)C(=O)N(C3CCCC3)C2=O)c(Cl)c1,27,/,/,/,/,/,/
COc1ccc(CN(CC(=O)NCc2ccccc2)C(=O)c2csnn2)cc1,-6,96,93,-4,/,/,/
CC(C)S(=O)(=O)c1nsc2nc(=O)c(/C=C3\C=Nc4ccccc43)c(N)n12,0,129*,110,1,94,-1,97
NC(=O)CSc1nnc(Cc2ccc3c(c2)OCO3)o1,1,143*,124,6,1.0*[inhibitor],-29,2.0*
C=CCc1ccccc1OCC(=O)O,43,45*[inhibitor],53,-11,96,0,99
N=C1/C(=C\c2coc3ccccc3c2=O)C(=O)N=C2SC(c3ccncc3)=NN12,20,70*[inhibitor],67,-10,101,2,101
C=CCNC(=O)c1ccc(-n2cccc2)cc1,0,138*,122,5,99,-3,101
COc1ccc(C(=O)SC2=NCCS2)cc1,3,-2.0*[inhibitor],-11*[inhibitor],-2,113,2,108
c1nc(NCC2(N3CCOCC3)CCCCC2)c2ccsc2n1,-6,123*,117,4,106,7,108
Cc1nc(COC(=O)c2cc(O)c3ccccc3c2O)cs1,46,99,94,-4,/,/,/
Cc1c(N=c2c(=O)c3ccccc3c2=O)c(=O)n(-c2ccccc2)n1C,/,99,96,1,/,/,/
Fc1ccc2nncc(SCc3ccccc3Cl)c2c1,11,/,/,/,/,/,/
CCOc1cc(CNCCO)cc(Br)c1OCc1ccccc1Cl,22,102,142*,12,148,33,104
CCOc1ccccc1NC(=O)Cn1c(C)cc(COC)c(C#N)c1=O,-5,100,103,1,/,/,/
COc1ccccc1CC(=O)NCc1nn(-c2ccccc2)nc1C,14,98,99,8,/,/,/
O=C(c1ccc(-n2cccc2)cc1)N1CCN(Cc2ccccc2)CC1,39,89,88,-9,/,/,/
FC(F)(F)c1ccc2c(c1)nc1n2CCCC1,0,104,109,3,/,/,/
O=C(NCc1ccccn1)Nc1cc(Cl)cc(Cl)c1,-3,104,105,8,/,/,/
CCCc1nn(C)c(C(=O)Nc2cccc3ccccc23)c1Cl,-6,131*,107,1,105,0,109
CCCCc1nnc(NC(=O)CSc2nc(O)c(-c3ccccc3)c(=O)[nH]2)s1,-10,117,/,533*,102,0,103
SMILES,Arr AP2 block,MEKK3 PB1 HTS,MEKK2 WT-MEK5,MEKK2mut PB1 HTS,MEKK2wt confirm,MEKK2mut confirm,MEKK3-MEK5 inh
O=C(/C=C\c1ccc2c(c1)OCO2)Nc1c2c(nn1-c1ccc(Cl)cc1)CSC2,12,115,99,-3,/,/,/
Cn1c(Cn2cnc([N+](=O)[O-])n2)nnc1SCC(=O)Nc1ccccc1,0,144*,110,1,106,0,105
Cc1ccccc1-c1nc(-c2ccc(NC(=O)c3ccc4c(c3)OCO4)cc2)no1,0,98,99,-1,/,/,/
COc1ccc(NC(=O)c2cn(CCC#N)nc2-c2cccs2)cc1,3,140*,108,1,104,4,104
O=C(C[n+]1ccccc1)N/N=C/c1ccccc1Cl,1,/,/,/,/,/,/
Cc1cn(CC(=O)NCCN2CCOCC2)c(=O)[nH]c1=O,-3,/,/,/,/,/,/
O=C(Nc1cccc(C(F)(F)F)c1)Nc1ccon1,22,104,105,3,/,/,/
O=[N+]([O-])c1ccc(C2=NN(c3ccccc3)C(c3ccco3)C2)cc1 (stereo not given),-49,107,33*,124*,83,-33,93
O=C(Nc1cc(S(=O)(=O)N2CCOCC2)ccc1N1CCCC1)c1ccc2c(c1)S(=O)(=O)c1ccccc1C2=O,-8,100,95,-2,/,/,/
Nc1ncnc(Oc2cccc3cccnc23)c1[N+](=O)[O-],18,106,109,7,/,/,/
CC1=C(C(=O)Nc2ccccc2)C(c2ccc(Cl)cc2)n2c(s/c(=C/c3cccc(OCC(=O)O)c3)c2=O)=N1 (stereo not given),-6,89,40*[inhibitor],-28,99,-6,99
Cc1ccc(-c2nn(-c3ccccc3)cc2/C=C/C(=O)OCC(=O)NC2CC2)o1,37,131*,116,5,96,-7,89
CCOC(=O)c1c(-c2ccccc2)oc2ccc(OCC(=O)NNC(=O)CCCC(=O)O)cc12,14,107,107,0,/,/,/
COc1ccc(C[C@H]2CN3C(=NC[C@H]3Cc3ccccc3)N2CCNC(=O)c2ccc(C)c(Br)c2)cc1,21,105,154*,27*,176,26,105
Cc1ccc2c(c1)S(=O)(=O)N(C)C(c1ccccc1)=C2,1,/,/,/,/,/,/
O=C(NC(=S)N1CCN(Cc2ccc3c(c2)OCO3)CC1)c1ccc(Cl)cc1,33,104,121,55*,106,4,105
Cc1ccc(C2CC(c3cccs3)=NN2S(=O)(=O)c2ccc(C)cc2)cc1 (stereo not given),-3,102,61*[inhibitor],9,94,-1,101
CCN(CC)c1ccc(/C=C/c2nc3ccccc3s2)cc1,/,98,81,2,/,/,/

# Compound activity as filed in PubChem BioAssay.
